Data: ChEMBL document CHEMBL4002610, “Design, synthesis and biological activity evaluation of novel 2,6-difluorobenzamide derivatives through FtsZ inhibition” (2017)
In brackets after ≈: the same amount, converted by molar mass. Activity calls are given as the source filed them. No cut-off for these calls is given here.

Legend:
[1] = system: Escherichia coli ATCC 25922; experiment: Inhibition of FtsZ in Escherichia coli ATCC 25922 assessed as decrease in cell division by measuring lowest compound concentration at which bacterial filamentation is observed after 5 hrs by phase-contrast light microscopy
Method in brief: (§1)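 Cell division inhibition scored by cell morphology under phase-contrast light microscopy. B. subtilis ATCC9372, E. coli ATCC25922 and S. aureus ATCC25923 were exposed to compound. The lowest concentration giving filamentation (B. subtilis, E. coli) or ballooning (S. aureus) was recorded as the cell division inhibitory concentration.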

[2] = target: T1, Cell division protein FtsZ (Staphylococcus aureus) (UniProt P0A031); experiment: Inhibition of FtsZ in Staphylococcus aureus ATCC 25923 assessed as decrease in cell division by measuring cell morphology at 2048 to 4096 ug/ml after 5 hrs by phase-contrast light microscopy
T1 sequence (whole entry): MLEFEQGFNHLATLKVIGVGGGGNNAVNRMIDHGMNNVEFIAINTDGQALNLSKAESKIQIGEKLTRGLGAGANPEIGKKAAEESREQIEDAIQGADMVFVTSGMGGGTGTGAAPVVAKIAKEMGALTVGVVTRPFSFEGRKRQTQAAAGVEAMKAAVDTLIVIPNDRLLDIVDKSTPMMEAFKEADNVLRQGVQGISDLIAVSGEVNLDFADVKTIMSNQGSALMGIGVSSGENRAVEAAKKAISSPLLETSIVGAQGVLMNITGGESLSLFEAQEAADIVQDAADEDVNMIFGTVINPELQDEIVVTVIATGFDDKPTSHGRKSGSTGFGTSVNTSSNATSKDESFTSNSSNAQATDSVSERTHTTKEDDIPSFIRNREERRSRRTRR

Staphylococcus aureus [3] = experiment: Antibacterial activity against Staphylococcus aureus ATCC 25923 after 24 hrs by broth microdilution method; format: functional; conditions: ATCC 25923, 24 h
Method in brief: (§2)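 MIC by standard broth microdilution per NCCLS guidance. Strain panel: B. subtilis ATCC9372 and S. aureus ATCC25923 as standard susceptible strains, S. aureus ATCC29213 as […], S. pyogenes PS as penicillin-susceptible, S. pneumoniae ATCC49619 as standard susceptible, alongside Gram-negative strains.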

Bacillus subtilis [4] = experiment: Inhibition of FtsZ in Bacillus subtilis ATCC 9372 assessed as decrease in cell division by measuring cell morphology at 2048 to 4096 ug/ml after 5 hrs by phase-contrast light microscopy
Staphylococcus aureus [5] = experiment: Antibacterial activity against penicillin-resistant Staphylococcus aureus clinical isolate after 24 hrs by broth microdilution method; format: functional
Streptococcus pneumoniae = experiment: Antibacterial activity against Streptococcus pneumoniae ATCC 49619 after 24 hrs by broth microdilution method; format: functional; conditions: ATCC 49619, 24 h; method in brief: as §2
Staphylococcus aureus [6] = experiment: Antibacterial activity against Staphylococcus aureus ATCC 29213 after 24 hrs by broth microdilution method; format: functional; conditions: ATCC 29213, 24 h; method in brief: as §2
Pseudomonas aeruginosa = experiment: Antibacterial activity against Pseudomonas aeruginosa ATCC 27853 after 24 hrs by broth microdilution method; format: functional; conditions: ATCC 27853, 24 h; method in brief: as §2
Escherichia coli = experiment: Antibacterial activity against Escherichia coli ATCC 25922 after 24 hrs by broth microdilution method; format: functional; conditions: ATCC 25922, 24 h; method in brief: as §2
Streptococcus pyogenes = experiment: Antibacterial activity against penicillin-susceptible Streptococcus pyogenes after 24 hrs by broth microdilution method; format: functional; method in brief: as §2
Bacillus subtilis [7] = experiment: Antibacterial activity against Bacillus subtilis ATCC 9372 after 24 hrs by broth microdilution method; format: functional; conditions: ATCC 9372, 24 h; method in brief: as §2
[8] = target: T1, Cell division protein FtsZ (Staphylococcus aureus); experiment: Inhibition of FtsZ in Staphylococcus aureus ATCC 25923 assessed as decrease in cell division by measuring lowest compound concentration at which bacterial ballooning is observed after 5 hrs by phase-contrast light microscopy; method in brief: as §1
Bacillus subtilis [9] = experiment: Inhibition of FtsZ in Bacillus subtilis ATCC 9372 assessed as decrease in cell division by measuring lowest compound concentration at which bacterial filamentation is observed after 5 hrs by phase-contrast light microscopy; method in brief: as §1

SMILES | INH [1] | inhibition [2] | MIC (Staphylococcus aureus [3]) | inhibition (Bacillus subtilis [4]) | MIC (Staphylococcus aureus [5]) | MIC (Streptococcus pneumoniae) | MIC (Staphylococcus aureus [6]) | MIC (Pseudomonas aeruginosa) | MIC (Escherichia coli) | MIC (Streptococcus pyogenes) | MIC (Bacillus subtilis [7]) | INH [8] | INH (Bacillus subtilis [9])
NC(=O)c1c(F)ccc(OCCCCn2cnc3ccccc32)c1F | 512 µg/mL | inactive | 1020 µg/mL (≈ 2970 µM) | inactive | 1020 µg/mL (≈ 2970 µM) | 512 µg/mL (≈ 1480 µM) | 512 µg/mL (≈ 1480 µM) | 512 µg/mL (≈ 1480 µM) | 1020 µg/mL (≈ 2970 µM) | 1020 µg/mL (≈ 2970 µM) | 512 µg/mL (≈ 1480 µM) |  | 
NC(=O)c1c(F)ccc(OCCCCn2cnc3cc([N+](=O)[O-])ccc32)c1F | 256 µg/mL | inactive | 1020 µg/mL (≈ 2620 µM) | inactive | 512 µg/mL (≈ 1310 µM) | 128 µg/mL (≈ 328 µM) | 256 µg/mL (≈ 656 µM) | 512 µg/mL (≈ 1310 µM) | 512 µg/mL (≈ 1310 µM) | 256 µg/mL (≈ 656 µM) | 64 µg/mL (≈ 164 µM) | 512 µg/mL | 
NC(=O)c1c(F)ccc(OCCCCCn2cnc3ccccc32)c1F | 512 µg/mL | inactive | 512 µg/mL (≈ 1420 µM) | inactive | 512 µg/mL (≈ 1420 µM) | 512 µg/mL (≈ 1420 µM) | 512 µg/mL (≈ 1420 µM) | 512 µg/mL (≈ 1420 µM) | 1020 µg/mL (≈ 2850 µM) | 1020 µg/mL (≈ 2850 µM) | 512 µg/mL (≈ 1420 µM) |  | 
NC(=O)c1c(F)ccc(OCCn2cnc3ccccc32)c1F | 256 µg/mL | inactive | 1020 µg/mL (≈ 3230 µM) | inactive | 1020 µg/mL (≈ 3230 µM) | 512 µg/mL (≈ 1610 µM) | 512 µg/mL (≈ 1610 µM) | 1020 µg/mL (≈ 3230 µM) | 512 µg/mL (≈ 1610 µM) | 1020 µg/mL (≈ 3230 µM) | 1020 µg/mL (≈ 3230 µM) |  | 
NC(=O)c1c(F)ccc(OCc2nc3ccccc3[nH]2)c1F | 128 µg/mL |  | 1020 µg/mL (≈ 3380 µM) | inactive | 1020 µg/mL (≈ 3380 µM) | 256 µg/mL (≈ 844 µM) | 512 µg/mL (≈ 1690 µM) | 256 µg/mL (≈ 844 µM) | 256 µg/mL (≈ 844 µM) | 1020 µg/mL (≈ 3380 µM) | 1020 µg/mL (≈ 3380 µM) | 512 µg/mL | 
NC(=O)c1c(F)ccc(OCCCCCCn2cnc3cc([N+](=O)[O-])ccc32)c1F | 256 µg/mL | inactive | 1020 µg/mL (≈ 2450 µM) |  | 1020 µg/mL (≈ 2450 µM) | 256 µg/mL (≈ 612 µM) | 512 µg/mL (≈ 1220 µM) | 512 µg/mL (≈ 1220 µM) | 512 µg/mL (≈ 1220 µM) | 512 µg/mL (≈ 1220 µM) | 1020 µg/mL (≈ 2450 µM) |  | 64 µg/mL
